Screens from PubChem.
PHOSPHO1 inh = PubChem AID 1565; recombinant PHOSPHO1, absorbance phosphatase assay; inhibition, % at 13.3 µM; 1.1% of 290,000 active; in the data active means inhibition above about 60%
KCNK3 block = human KCNK3 channel inhibitors, primary screen, CHO cells, FluxOR thallium flux, B-score; FluxOR fluorescence; hits give low values; B-score at 10 µM; 0.84% of 340,000 active; AID 602410, 2012;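 active means B-score under library mean minus 4 SD, starting fluorescence ratio at most library mean plus 5 SD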;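 further: more negative B-score means stronger inhibition of thallium flux through KCNK3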
Target sequence (O14649 whole entry, looked up): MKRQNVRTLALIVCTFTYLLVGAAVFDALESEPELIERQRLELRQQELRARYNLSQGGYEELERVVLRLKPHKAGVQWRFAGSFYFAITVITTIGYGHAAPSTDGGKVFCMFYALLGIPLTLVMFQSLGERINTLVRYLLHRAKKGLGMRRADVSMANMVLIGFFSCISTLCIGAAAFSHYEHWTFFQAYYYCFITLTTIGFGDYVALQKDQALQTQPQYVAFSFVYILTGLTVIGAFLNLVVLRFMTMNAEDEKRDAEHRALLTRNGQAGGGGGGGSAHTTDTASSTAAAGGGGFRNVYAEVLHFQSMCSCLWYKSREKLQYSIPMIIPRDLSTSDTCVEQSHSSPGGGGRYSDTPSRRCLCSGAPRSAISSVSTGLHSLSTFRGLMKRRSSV
KCNK9 block = KCNK9 potassium channel inhibitors, primary screen, HEK293 cells, thallium flux | FluxOR thallium flux fluorescence; hits give low values | 1.2% of 310,000 active | AID 488922, 2010 | Potassium channel subfamily K member 9 (Homo sapiens), Q9NPC2 | B-score at 10 µM;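 active means ratio B-score over 3 SD below the library mean, with starting fluorescence within 5 SD of its mean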;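 further: negative B-score means less thallium flux so channel inhibition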
KCNQ1 pot = potentiators or activators of KCNQ1 channel, primary screen, cell-based, thallium flux, high-throughput; CHO-K1 KCNQ1, thallium flux FluxOR fluorescence; hits give high values; 0.35% of 310,000 active; B-score at 10 µM; AID 2648, 2010; Potassium voltage-gated channel subfamily KQT member 1 (Homo sapiens), P51787;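 active means fluorescence ratio B-score, a plate-corrected score, at least three library SD, with initial intensity B-score within 5 SD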
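System: Stable KCNQ1 CHO-K1 line | Incubation: 90 min dye loading and 20 min compound exposure, both at room temperature | Measure: Ratio B score | Medium: Assay buffer for compound exposure, DMSO matched across wells | Compound dosing: Single-concentration screen | Probe or stimulus: K+/Tl+ depolarizing stimulus | Measured by: Kinetic FluxOR fluorescence, 10 s baseline plus 110 s post-stimulus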
KCNQ1 inh = inhibitors of human KCNQ1 channel, primary screen, cell-based, thallium flux, high-throughput; B-score at 10 µM; 1.3% of 310,000 active; AID 2642, 2010; Potassium voltage-gated channel subfamily KQT member 1 (Homo sapiens), P51787; CHO-K1 KCNQ1, FluxOR thallium flux fluorescence; hits give high values;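 active means compounds whose thallium flux B-score, printed positive for inhibition, exceeds three library SD while starting fluorescence stays within three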;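 further: channel opened by potassium depolarization with thallium stimulus after 20 min compound exposure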
hERG protect = hERG rescue from dofetilide block, primary screen, cell-based, CHO-hERG, FluxOR thallium flux, dofetilide IC70; 0.51% of 310,000 active; Voltage-gated inwardly rectifying potassium channel KCNH2 (Homo sapiens), Q12809; activation (rescue from dofetilide block), less the hit threshold, % at 10 µM; dofetilide IC70 present;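 active means activation above the mean of controls blocked by dofetilide plus 5 SD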;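 further: thallium influx through hERG after potassium depolarization seen as dye fluorescence rise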
An asterisk follows results filed as active; i = inactive; x = no result shown. The list is not random: actives were taken first. Their share in the collection is about 4%.

SMILES	PHOSPHO1 inh	KCNK3 block	KCNK9 block	KCNQ1 pot	KCNQ1 inh	hERG protect
C=CCN(CC=C)C(=S)NC(=O)c1ccc(-c2ccccc2)cc1	17	i	i	15*	i	0
Cc1ccccc1Nc1nnc(SCC(=O)NCc2ccco2)s1	87*	i	x	x	x	x
CSC(SC)=C(C#N)C(=O)c1ccccc1	25	i	i	i	11*	-29
CCn1c(SCC(=O)n2c(C)c(C)c3ccccc32)nnc1-c1ccco1	-3	i	i	i	i	-8
Cc1cccc(CN2CCN(C(c3ccccc3)c3ccc(Cl)cc3)CC2)c1 (centres undefined)	-1	i	i	i	8*	-13
CCOC(=O)CNC(=O)CSc1nc(Cc2cccs2)nc2ccccc12	19	i	i	i	i	5.2*
CCCCN1C[C@H](Cc2ccccc2)[C@@H](CC(=O)NCc2ccc(OC)cc2)C1=O	10	i	i	i	i	-6
Cn1nc(-c2ccc(Cl)cc2)c2cc(C(=O)N3CCN(c4ccccn4)CC3)sc21	0	-13*	i	i	i	-6
CCCCCCn1c(SCC(=O)OC)nc2c1c(=O)[nH]c(=O)n2C	83*	i	i	i	i	-7
Cc1cc(NC(=O)CSc2nnc(-c3ccco3)n2Cc2ccccc2)no1	4	i	i	i	i	-13
CC(C)(C)[C@H]1COC(=O)CC/C=C\C[C@H](CC(=O)N(CCO)Cc2ccccc2)C(=O)N1	x	i	x	x	x	x
Clc1ccc(CONc2ncnc3nonc23)c(Cl)c1	-3	i	i	i	7*	-25
O=C(Nc1ccccc1)c1ccc(=O)n(Cc2ccc(F)c(F)c2)c1	65*	i	i	i	i	-3
O=C(Nc1nccs1)c1ccc(S(=O)(=O)N2CCCCC2)cc1	26	i	i	i	i	-12
Cc1cccc(C)c1NC(=S)NC(=O)c1ccc(Br)o1	34	i	i	27*	i	25*
COC(=O)[C@@H]1C[C@@]2(O)[C@H](O)[C@H](O)[C@H](O)C[C@H]2N1Cc1cccc2ccccc12	22	i	i	i	i	-4
O=[N+]([O-])c1cccc(-c2ccc(SCc3cccnc3)nn2)c1	26	i	i	i	6*	-8
O=C1S/C(=C/c2ccc(N3CCOCC3)o2)C(=O)N1Cc1c(F)cccc1Cl	69*	i	i	i	i	-5
COC(=O)c1ccccc1NC(=S)NC(NC(=O)c1ccco1)C(Cl)(Cl)Cl (centres undefined)	-7	i	i	8*	i	-2
Cc1ccc(C(=O)NCC(=O)N2CCC(Cc3ccccc3)CC2)cc1	63*	i	i	i	i	-13
O=C(Nc1cccc(C(F)(F)F)c1)N1CCN(C(=O)Nc2cccc(C(F)(F)F)c2)CC1	10	i	i	i	i	-14
Fc1ccc(C(c2nnnn2C2CCCC2)N(Cc2ccco2)CC2CCCO2)cc1 (centres undefined)	-6	i	i	i	i	-4
O=C(NC(=S)Nc1ccccc1F)c1ccc(Br)o1	42	i	i	77*	i	32*
COCCN1C(=O)N(c2ccccc2)C(=O)C1CC(=O)Nc1cc(OC)cc(OC)c1 (centres undefined)	25	i	i	i	i	-5
CON/C=C(\C=Nc1ccccc1)c1ncc(C(F)(F)F)cc1Cl	29	i	i	i	7*	-16
SMILES	PHOSPHO1 inh	KCNK3 block	KCNK9 block	KCNQ1 pot	KCNQ1 inh	hERG protect
CCOC(=O)CSc1nnc(N)s1	90*	i	i	i	i	-2
COc1cc2c(cc1O)CCN(C(=O)c1ccco1)C2C (centres undefined)	-5	i	i	i	i	-9
Cc1cc(Br)ccc1NC(=O)CN(C)C(=O)C1CCN(C(=O)c2ccc(F)cc2)CC1	x	i	i	i	i	-17
CCOC(=O)C1=C(O)/C(=C\c2ccc(CNC(=O)C(=O)Nc3ccccc3)o2)N=C1C	83*	i	i	i	i	-1
CN(C)CCNC(=O)c1cc2sc3ccccc3c2s1	2	i	i	i	i	-12
Cc1cccc(Nc2ncnc3ccc(Br)cc23)c1	8	i	i	i	i	-5
COc1ccc(/C=C/C(=O)N2CCCc3ccccc32)c(OC)c1	15	i	i	i	i	-11
CCOC(=O)c1c(NC(=O)c2ccccc2N(C)S(=O)(=O)c2ccccc2)sc2c1CCCC2	-11	i	i	i	i	2
Cc1onc(-c2ccccc2)c1C(=O)NC(=S)Nc1sc2c(c1C#N)CCCC2	-2	i	i	8*	i	16*
S=c1[nH]nc(-c2ccccc2)n1/N=C/c1ccc(Cl)cc1	-24	i	i	i	i	-3
CC1CCN(c2nc(/C=C/c3ccccc3)nc3ccccc23)CC1	-16	i	i	i	i	-4
Cc1c(CCOC(=O)CC23CC4CC(CC(C4)C2)C3)sc[n+]1Cc1ccccc1	34	i	i	i	7*	-17
COC(=O)c1ccc(CSc2nc3ccccc3c(=O)n2C)o1	11	i	i	i	i	1
COc1ccc(-c2nnc3sc(-c4ccc(Br)o4)nn23)cc1OC	43	x	x	x	x	x
CN1C(=O)NC(c2cccc(F)c2)C2=C1CC(C)(C)CC2=O (centres undefined)	16	i	i	i	i	-2
COc1ccc2c(c1)-c1nc(/N=C/c3c(O)ccc4ccccc34)sc1CC2	-44	i	i	i	11*	-10
COc1ccc(/C(O)=C2/C(=O)C(=O)N(c3ccccn3)C2c2cccc(Cl)c2)cc1 (centres undefined)	44	i	i	i	i	-3
CCOC(=O)CN1C(c2ccc(O)cc2)Nc2ccc(Br)cc2C1c1ccccc1 (centres undefined)	-6	i	-7.5*	i	i	-7
O=C1CC(=O)N(Cc2ccco2)C(=S)N1	89*	i	i	i	i	-1
O=C(/C=C/c1ccc([N+](=O)[O-])cc1)NCCOc1ccc(F)cc1	-23	i	i	i	i	5.5*
CCCCNC(=O)CNC(=S)N(Cc1ccccc1)Cc1cccs1	4	i	i	i	i	-7
COc1ccc(C)c2sc(NC(=O)CCS(=O)(=O)c3ccccc3)nc12	31	i	i	i	i	-12
O=C(CCN1CCC(c2ccccc2)C1)c1ccccc1 (centres undefined)	44	i	i	i	i	-10
Brc1cc2c(cc1-c1nc3ccccc3s1)OCO2	11	i	-7.1*	i	i	-3
